According to ChEMBL document CHEMBL3112437, “Virtual screening reveals allosteric inhibitors of the Toxoplasma gondii thymidylate synthase-dihydrofolate reductase” (Bioorg Med Chem Lett, 2014):
Calls of active or inactive are those of the source. The rule behind the calls is not given here.

How the values were obtained:
[1] = target: T1, Bifunctional dihydrofolate reductase-thymidylate synthase (Toxoplasma gondii, UniProt Q07422); assay: Inhibition of Toxoplasma gondii TS-DHFR using methylenetetrahydrofolate/dUMP as sustrate
T1 sequence (Q07422 whole entry): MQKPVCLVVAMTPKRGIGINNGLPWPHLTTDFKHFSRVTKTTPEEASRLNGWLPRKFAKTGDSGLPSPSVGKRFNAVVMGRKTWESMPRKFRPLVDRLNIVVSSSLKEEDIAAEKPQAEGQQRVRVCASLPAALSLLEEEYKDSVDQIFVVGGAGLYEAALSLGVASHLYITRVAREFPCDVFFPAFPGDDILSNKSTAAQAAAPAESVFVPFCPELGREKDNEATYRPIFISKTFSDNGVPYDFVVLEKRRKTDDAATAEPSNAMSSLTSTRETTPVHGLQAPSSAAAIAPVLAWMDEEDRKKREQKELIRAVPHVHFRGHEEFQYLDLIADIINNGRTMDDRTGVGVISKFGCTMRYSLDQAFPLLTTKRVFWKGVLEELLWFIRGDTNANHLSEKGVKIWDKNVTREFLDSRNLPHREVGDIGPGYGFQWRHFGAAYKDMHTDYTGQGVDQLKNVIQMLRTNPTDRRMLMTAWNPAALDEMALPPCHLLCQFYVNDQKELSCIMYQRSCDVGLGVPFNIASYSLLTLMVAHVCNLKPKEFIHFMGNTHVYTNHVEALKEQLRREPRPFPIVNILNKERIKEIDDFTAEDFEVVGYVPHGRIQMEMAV
In short: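 T. gondii TS-DHFR was preincubated with dUMP before compound was added. TS activity was measured across varying compound concentrations. Data were fit to a Michaelis-Menten curve for IC50. Duplicate points; SD between repeats.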

[2] = target: T1, Bifunctional dihydrofolate reductase-thymidylate synthase; assay: Inhibition of Toxoplasma gondii TS-DHFR using methylenetetrahydrofolate/dUMP as sustrate preincubated for 10 mins followed by substrate addition
In short: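 T. gondii TS activity at varying compound concentrations. Compound was mixed with apo TS-DHFR, with no dUMP preincubation. Data were fit to a Michaelis-Menten curve to give IC50. Points in duplicate; SD between repeats.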

[3] = target: T2, Bifunctional dihydrofolate reductase-thymidylate synthase (Toxoplasma gondii) (UniProt Q07422); assay: (§1) Inhibition of Toxoplasma gondii TS-DHFR by Michaelis-Menten plot analysis in presence of bovine serum albumin
T2 sequence (whole entry): T1 sequence (Q07422 whole entry)
In short: (§2)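 Promiscuity (aggregation) check: TgTS-DHFR was preincubated with 0.1 mg/mL BSA before inhibitor was added. TS inhibitory potency was then determined.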

[4] = target: T3, Dihydrofolate reductase (Homo sapiens) (UniProt P00374); assay: Inhibition of DHFR (unknown origin)
T3 sequence (whole entry): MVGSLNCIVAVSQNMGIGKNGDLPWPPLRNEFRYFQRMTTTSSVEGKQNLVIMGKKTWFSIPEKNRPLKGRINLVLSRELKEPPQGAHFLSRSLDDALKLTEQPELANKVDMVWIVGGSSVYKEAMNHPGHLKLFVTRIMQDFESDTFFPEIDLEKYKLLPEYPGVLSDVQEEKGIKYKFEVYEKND

[5] = target: T2, Bifunctional dihydrofolate reductase-thymidylate synthase (Toxoplasma gondii); assay: Mixed type inhibition of Toxoplasma gondii TS-DHFR using dUMP as substrate at 25 uM by Michaelis-Menten plot analysis
[6] = target: T2, Bifunctional dihydrofolate reductase-thymidylate synthase (Toxoplasma gondii); assay: Noncompetitive inhibition of Toxoplasma gondii TS-DHFR using methylenetetrahydrofolate as substrate at 25 uM by Michaelis-Menten plot analysis
[7] = target: T1, Bifunctional dihydrofolate reductase-thymidylate synthase; assay: as §1; in short: as §2

For `O=C(Nc1ccccc1)OCc1ccc(-c2cc(C(F)(F)F)cc(C(F)(F)F)c2)o1`, the IC50 [1] was 190 µM, the IC50 [2] was 54 µM and the inhibition [3] was “inactive”.
With `COC(=O)Nc1nc2cc(-c3nnc(O)c4ccccc34)ccc2[nH]1` the inhibition [4] was “inactive”, the IC50 [1] was 142 µM and the inhibition [5] was “Active”. For the same compound, the IC50 [2] was 51 µM, the inhibition [6] was “Active” and the IC50 [7] was 139 µM.
